Measurements taken from ChEMBL document CHEMBL3259728, “Design, synthesis and biological evaluation of some novel substituted quinazolines as antitumor agents” (2014).

Assays:
Type in all cases: functional
[1] = Growth inhibition of human LOXIMVI cells at 10 uM after 48 hrs by SRB assay; details: LOX IMVI, read-out: GI
Outline: (§1)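 NCI-60 primary one-dose screen run at the US NCI, with human tumour lines from nine cancer types. Compound added once at 10^-5 M, followed by 48 h incubation. End point was sulforhodamine B protein staining read spectrophotometrically. Result given as percent growth of treated cells against untreated controls, reported as % growth inhibition.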

[2] = tested on: HL-60(TB); assay: Growth inhibition of human HL-60(TB) cells at 10 uM after 48 hrs by SRB assay; details: HL-60, 48 h, read-out: GI
Outline: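 NCI 60-cell-line primary screen: compound added at single concentration 10^-5 M, cultures incubated 48 h; end point by sulforhodamine B protein staining read spectrophotometrically; result given as growth percentage of treated versus untreated control cells, reported as % growth inhibition.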

[3] = tested on: MDA-MB-468; assay: Growth inhibition of human MDA-MB-468 cells assessed as cell growth at 10 uM after 48 hrs by SRB assay; details: MDA-MB-468, 48 h, read-out: GI; outline: as §1
[4] = tested on: ACHN; assay: Growth inhibition of human ACHN cells at 10 uM after 48 hrs by SRB assay; details: read-out: GI
Outline: (§2)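 NCI primary one-dose screen. A single concentration of 10^-5 M was added to the cell culture, followed by 48 h incubation and an SRB protein-dye endpoint read spectrophotometrically. Results are growth percentage relative to untreated control cells, reported as % growth inhibition.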

[5] = Growth inhibition of human OVCAR4 cells at 10 uM after 48 hrs by SRB assay; details: OVCAR-4, 48 h, read-out: GI; outline: as §1
[6] = tested on: A498; assay: Growth inhibition of human A498 cells at 10 uM after 48 hrs by SRB assay; details: A498, 48 h, read-out: GI; outline: as §2
[7] = tested on: HCT-116; assay: Growth inhibition of human HCT116 cells at 10 uM after 48 hrs by SRB assay; details: HCT-116, 48 h, read-out: GI; outline: as §1
[8] = Growth inhibition of human HCC2998 cells at 10 uM after 48 hrs by SRB assay; details: HCC 2998, 48 h, read-out: GI; outline: as §1
[9] = tested on: A549; assay: Growth inhibition of human A549 cells at 10 uM after 48 hrs by SRB assay; details: A549, 48 h, read-out: GI; outline: as §2
[10] = tested on: CAKI-1; assay: Growth inhibition of human CAKI-1 cells at 10 uM after 48 hrs by SRB assay; details: CAKI-1, 48 h, read-out: GI; outline: as §2
[11] = Growth inhibition of human UACC257 cells at 10 uM after 48 hrs by SRB assay; details: UACC-257, 48 h, read-out: GI; outline: as §1
[12] = Growth inhibition of human UACC62 cells at 10 uM after 48 hrs by SRB assay; details: UACC-62, 48 h, read-out: GI; outline: as §1
[13] = tested on: K562; assay: Growth inhibition of human K562 cells at 10 uM after 48 hrs by SRB assay; details: K562, 48 h, read-out: GI; outline: as §1
[14] = tested on: NCI-H460; assay: Growth inhibition of human NCI-H460 cells at 10 uM after 48 hrs by SRB assay; details: NCI-H460, 48 h, read-out: GI; outline: as §1
[15] = tested on: RPMI-8226; assay: Growth inhibition of human RPMI8226 cells at 10 uM after 48 hrs by SRB assay; details: RPMI-8226, 48 h, read-out: GI; outline: as §1
[16] = tested on: SK-OV-3; assay: Growth inhibition of human SKOV3 cells at 10 uM after 48 hrs by SRB assay; details: SK-OV-3, 48 h, read-out: GI; outline: as §1
[17] = tested on: SK-MEL-2; assay: Growth inhibition of human SK-MEL-2 cells at 10 uM after 48 hrs by SRB assay; details: SK-MEL-2, 48 h, read-out: GI; outline: as §1
[18] = tested on: SF-268; assay: Growth inhibition of human SF268 cells at 10 uM after 48 hrs by SRB assay; details: SF-268, 48 h, read-out: GI; outline: as §1
[19] = tested on: TK-10; assay: Growth inhibition of human TK10 cells at 10 uM after 48 hrs by SRB assay; details: TK-10, 48 h, read-out: GI; outline: as §1
[20] = Growth inhibition of human MOLT4 cells at 10 uM after 48 hrs by SRB assay; details: MOLT-4, 48 h, read-out: GI; outline: as §1

SMILES | inhibition of growth at 10 µM [1] [%] | inhibition of growth at 10 µM [2] [%] | inhibition of growth at 10 µM [3] [%] | inhibition of growth at 10 µM [4] [%] | inhibition of growth at 10 µM [5] [%] | inhibition of growth at 10 µM [6] [%] | inhibition of growth at 10 µM [7] [%] | inhibition of growth at 10 µM [8] [%] | inhibition of growth at 10 µM [9] [%] | inhibition of growth at 10 µM [10] [%] | inhibition of growth at 10 µM [11] [%] | inhibition of growth at 10 µM [12] [%] | inhibition of growth at 10 µM [13] [%] | inhibition of growth at 10 µM [14] [%] | inhibition of growth at 10 µM [15] [%] | inhibition of growth at 10 µM [16] [%] | inhibition of growth at 10 µM [17] [%] | inhibition of growth at 10 µM [18] [%] | inhibition of growth at 10 µM [19] [%] | inhibition of growth at 10 µM [20] [%]
Cc1ccc(C(=O)Nc2ccc(Cl)cc2C(=O)Nc2ccccn2)cc1 | < 10 | 16 | 11 | < 10 | 22 | 39 | < 10 | < 10 | 13 | 20 | < 10 | 16 | 35 | < 10 | 15 | < 10 | < 10 | 13 | < 10 | –
Cc1ccc(-c2nc3ccc(Cl)cc3c3nnnn23)cc1 | < 10 | < 10 | < 10 | < 10 | < 10 | 11 | < 10 | < 10 | 47 | 25 | < 10 | 18 | 11 | < 10 | < 10 | 12 | < 10 | < 10 | < 10 | < 10
Cc1ccc(C(=O)Nc2ccc(Cl)cc2C(=O)Nc2ccccc2)cc1 | < 10 | – | 11 | 17 | 11 | < 10 | < 10 | < 10 | < 10 | 18 | < 10 | – | – | < 10 | – | 12 | < 10 | < 10 | < 10 | –
Cc1ccc(-c2nc3ccc(Cl)cc3c(=O)n2NC(=O)CN)cc1 | < 10 | < 10 | < 10 | 14 | < 10 | – | 11 | < 10 | < 10 | 14 | < 10 | < 10 | < 10 | < 10 | < 10 | < 10 | < 10 | < 10 | < 10 | < 10
Cc1ccc(-c2nc3ccc(Cl)cc3c(=O)n2NC(=O)CNN)cc1 | 27 | 12 | < 10 | 42 | 80 | 46 | 46 | < 10 | 23 | 35 | 23 | 18 | 11 | 49 | 13 | 84 | < 10 | 28 | 61 | < 10
Cc1ccc(C(=O)Nc2ccc(Cl)cc2C(=O)NCc2ccccc2)cc1 | 21 | 49 | 17 | 14 | 21 | 21 | 11 | 14 | 15 | 23 | 15 | 30 | 70 | < 10 | 23 | < 10 | 49 | < 10 | < 10 | 49
Cc1ccc(C2=Nc3ccc(Cl)cc3C3=NNCC(=O)NN23)cc1 | < 10 | < 10 | 11 | < 10 | < 10 | 34 | < 10 | < 10 | 11 | 14 | < 10 | < 10 | < 10 | < 10 | < 10 | < 10 | < 10 | < 10 | < 10 | < 10
Cc1ccc(-c2nc3ccc(Cl)cc3c3nnc(S)n23)cc1 | < 10 | < 10 | < 10 | < 10 | < 10 | 19 | < 10 | < 10 | 11 | 15 | 33 | < 10 | 11 | < 10 | < 10 | < 10 | < 10 | < 10 | 19 | 13
